TNAP inh hi DEA = human TNAP enzyme inhibitors, primary screen, biochemical, luminescent, high phosphate acceptor level, uHTS; Alkaline phosphatase, tissue-nonspecific isozyme (Homo sapiens), P05186; purified TNAP, CDP-star luminescence, 1 M DEA; inhibition, % at 20 µM; 0.03% of 200,000 active; AID 1135, 2008;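 active means over 50% inhibition of tissue-nonspecific alkaline phosphatase at 20 µM in the single-dose screen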;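 further: plate controls were DMSO wells for no effect and EDTA-quenched wells as full inhibition for full effect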
Target sequence (P05186 whole entry, looked up): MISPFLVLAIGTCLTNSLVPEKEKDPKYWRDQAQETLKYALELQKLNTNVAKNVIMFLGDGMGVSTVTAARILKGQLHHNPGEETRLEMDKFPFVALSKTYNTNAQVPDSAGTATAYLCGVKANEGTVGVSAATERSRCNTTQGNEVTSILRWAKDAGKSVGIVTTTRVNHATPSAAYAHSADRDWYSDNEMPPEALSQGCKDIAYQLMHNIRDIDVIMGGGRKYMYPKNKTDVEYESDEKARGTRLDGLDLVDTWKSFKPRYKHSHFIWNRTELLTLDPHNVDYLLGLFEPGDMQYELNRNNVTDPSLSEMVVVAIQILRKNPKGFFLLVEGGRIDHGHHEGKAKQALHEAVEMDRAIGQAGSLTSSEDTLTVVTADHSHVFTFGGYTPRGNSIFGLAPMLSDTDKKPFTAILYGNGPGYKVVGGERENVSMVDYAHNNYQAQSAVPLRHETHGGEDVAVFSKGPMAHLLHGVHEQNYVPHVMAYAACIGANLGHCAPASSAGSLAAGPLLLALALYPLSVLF
PMI act hi M6P = human PMI activators, high substrate, primary screen, biochemical, fluorescence intensity, near-saturating mannose 6-phosphate | Mannose-6-phosphate isomerase (Homo sapiens), P34949 | coupled PMI enzyme assay, resazurin fluorescence, 20 min; hits give high values; 1 = untreated enzyme, 0 = substrate-free blank | activation factor at 20 µM | 0.34% of 190,000 active;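 active means activation factor of 2 or more at 20 µM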
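Test system – human PMI in coupled enzyme assay · Timing – 20 min incubation at room temperature · Detection – Diaphorase-driven resazurin-to-resorufin fluorescence, excitation 544, emission 590 nm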
TNAP act hi DEA = TNAP activators at high phosphate acceptor level, primary screen, biochemical, luminescence, uHTS; Alkaline phosphatase, tissue-nonspecific isozyme (Homo sapiens), P05186; purified TNAP, CDP-star luminescence, 1 M DEA, 30 min; hits give high values; 0 = EDTA background, 1 = DMSO-only activity; activation factor at 20 µM; 200,000 tested, under 10 active;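 active means activation factor at least 2 at 20 µM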
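Assay system: human TNAP; Input: enzyme diluted 1/800 final; Reagent: CDP-star luminogenic substrate at 100 µM final; Timing: 30 min, room temperature; Signal: luminescence; Evaluation: TNAP activation factor scaled between EDTA and DMSO control wells.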
TNAP inh noacc = human TNAP enzyme inhibitors, primary screen, biochemical, luminescent, no phosphate acceptor, uHTS; purified TNAP, CDP-star luminescence, 30 min; inhibition, % at 20 µM; 0.26% of 200,000 active; AID 1012, 2008;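 active means tissue-nonspecific alkaline phosphatase inhibition above about 50% at 20 µM in the single-dose screen, limit read from the data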;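 further: 0% = DMSO negative control and 100% = EDTA positive control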
PMI act = activators of human PMI, primary screen, biochemical, fluorescence intensity, near-Km mannose 6-phosphate | purified human PMI, coupled resazurin fluorescence, 20 min; hits give high values; 1 = vehicle control, 0 substrate-free wells | activation factor at 20 µM | 0.005% of 190,000 active | AID 1214, 2008;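 active means activation factor of 2 or more at 20 µM, relative to plate controls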
An asterisk follows results filed as active. The list is not random: actives were taken first. Their share in the collection is about 0.62%.

SMILES | TNAP inh hi DEA | PMI act hi M6P | TNAP act hi DEA | TNAP inh noacc | PMI act
Cc1cc(O)c(/C=N/OCc2ccc(Cl)cc2Cl)c(=O)o1 | 0 | 1 | 1 | -8 | 1
O=C1OCC(CO)(CO)N=C1NNc1ccccc1Cl | 1 | 2* | 1 | -23 | 1.6
Cc1cc(-c2csc(N)n2)c(C)n1CCc1ccccc1 | 0 | 2* | 1 | -3 | 1.7
CCOC(=O)c1c(C)[nH]c(-c2csc(N)n2)c1C | 2 | 2* | 1 | -10 | 1.5
O=C1Nc2ccccc2N(O)N1c1cc(-c2ccc(Cl)cc2)[nH]n1 | -2 | 0.9 | 1 | 63* | 1
COc1ccc(CCc2nnc(CCC(=O)NCc3ccc4ncccc4c3)o2)cc1 | -6 | 1.1 | 1.1 | -11 | 1
CCCCSc1nc(C)[nH]c1[N+](=O)[O-] | -2 | 2* | 1 | -11 | 1.7
CC(CN(C)Cc1ccccc1)OC(=O)c1cccc(F)c1 (centres undefined) | -2 | 2.4* | 1 | -4 | 1.6
O=C(O)c1ccc(N/N=C/c2ccc(-c3ccccc3)cc2)cc1 | 0 | 2.4* | 1 | -10 | 1.6
O=P(O)(O)c1ccccc1OCc1ccccc1 | -1 | 1.1 | 1 | 15 | 1.1
O=S(=O)(Nc1ccc2c(c1)nc1n2CCN(Cc2ccccc2)C1)c1ccc(Cl)cc1 | -2 | 2.2* | 1 | -14 | 1.6
CCCc1nn(C(=O)c2ccccc2)c2c1C(=O)CC(C)(C)C2 | -1 | 1 | 1 | 52* | 0.9
Cc1ccc(N/N=C(\Cc2nc3ccccc3[nH]2)c2ccccc2)cc1 | 2 | 2.2* | 1 | -32 | 1.5
FC(F)Oc1ccc(NC(=S)NNc2ccnc3cc(Cl)ccc23)cc1 | -5 | 1.1 | 1 | -10 | 1.1
CCOc1cccc(/C=N/NC(=S)Nc2ccccc2[N+](=O)[O-])c1O | 14 | 1.2 | 0.9 | -99 | 1.1
CC[n+]1c(/C=C2\C=C(C)CC(C)(C)C2)sc2ccccc21 | -3 | 1.7 | 1 | -5 | 1.2
CC12CC3(C)CC(C)(C1)CC(C(=O)NC(=S)N1CCCC1)(C2)C3 | -5 | 1 | 1.1 | 0 | 1
CCOC(=O)C(=O)Nc1ccccc1C(=O)OC | -4 | 1 | 1 | -1 | 0.9
COCCn1c(SCC(=O)Nc2sccc2C(N)=O)nnc1-c1ccncc1 | -4 | 0.9 | 1 | -18 | 1
COc1ccc(C2CC(=O)Nc3n[nH]c(-c4ccccc4)c32)cc1OC (centres undefined) | -1 | 0.9 | 1 | 64* | 0.9
CC(Cc1ccsc1)NC(=O)CCc1nnc(CCc2ccccc2)o1 (centres undefined) | -4 | 1 | 1 | -13 | 0.9
Cc1c(NC(=S)N/N=C\c2ccccc2O)c(=O)n(-c2ccccc2)n1C | 5 | 1.3 | 1 | -159 | 1.1
OCCC1CN(Cc2nc3ccccc3s2)CCN1CCc1ccccc1 (centres undefined) | 1 | 1 | 1 | -2 | 1
Cc1ccc(-c2cc(C(=O)O)n[nH]2)s1 | -1 | 1.1 | 1 | 77* | 1.1
COc1ccc(Nc2nc(N)nc(CSc3nccc(C)n3)n2)cc1 | -1 | 0.9 | 1 | -4 | 0.9
SMILES | TNAP inh hi DEA | PMI act hi M6P | TNAP act hi DEA | TNAP inh noacc | PMI act
COc1ccccc1CNCc1cc(OC)c(OC)c(OC)c1 | 1 | 1.1 | 1 | -5 | 1.1
CCc1ccc(NC(=O)C(CC)c2ccccc2)cc1 (centres undefined) | 6 | 1.2 | 0.9 | -2 | 1.1
COc1ccc2[nH]c(CN3CCC(CO)(CCOc4ccccc4)CC3)c(C)c2c1 | -5 | 1 | 1 | -4 | 1
COc1ccc2c(C)cc(=S)[nH]c2c1 | -1 | 2.5* | 1 | -5 | 1.6
CC(C)(C)n1nc2c(c1NC(=O)c1cc3ccccc3o1)CS(=O)(=O)C2 | -5 | 1.1 | 1.1 | 51* | 1.2
Nc1nc(SCC(=O)Nc2ccc(S(N)(=O)=O)cc2)n[nH]1 | 2 | 1 | 1 | 64* | 1
